Reference: ChEMBL document CHEMBL1152808, “Novel adenosine-derived inhibitors of 70 kDa heat shock protein, discovered through structure-based design” (J Med Chem, 2009)
Calls of active or inactive are those of the source. The calls are words filed in the database; no cut-off is given here.

Tests used:
HCT-116 [1] = assay: Inhibition of HSP70 in human HCT116 cells assessed as reduction of Raf1 protein levels after 24 hrs by Western blot; assay type: cell-based
In short: (§1)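 HCT116 cells exposed to compound for 24 h at 0.05 or 0.1 µM or 2.5-40 µM. Raf-1, Her2 and HSP70 expression detected by Western blot. GAPDH served as loading control.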

[2] = Binding affinity to HSP70 by Biocore direct binding assay
In short: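 SPR direct binding: double His-tagged HSP70 construct immobilized on a Biacore sensor chip; KD determined from direct ligand binding.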

HCT-116 [3] = assay: Cytotoxicity against human HCT116 cells by SRB assay; assay type: functional
In short: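 HCT116 human colon tumour cells; growth inhibition measured by sulforhodamine B (SRB) staining; GI50 reported.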

[4] = Binding affinity to HSP90 by fluorescence polarization assay
HCT-116 [5] = assay: Inhibition of HSP70 in human HCT116 cells assessed as reduction of […] protein levels after 24 hrs by Western blot; assay type: cell-based; in short: as §1
[6] = Displacement of fluorescein labeled N6-(6-amino)hexyl-ATP-5-FAM from HSP70 by fluorescence polarization assay
In short: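 Competitive FP binding: displacement of fluorescein-labelled ATP-based probe N6-(6-amino)hexyl-ATP-5-FAM (probe KD 0.4 µM) from HSP70 at 0.4 µM protein; IC50 from binding competition.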

Compound	Activity (HCT-116 [1])	Kd [2] [µM]	GI50 (HCT-116 [3]) [µM]	IC50 [4] [µM]	Activity (HCT-116 [5])	IC50 [6] [µM]
Nc1ncnc2c1nc(N)n2[C@@H]1O[C@H](CO)[C@@H](O)[C@H]1O	inactive	11	0.05	> 400	inactive	9.4
N#Cc1ccc(COC[C@H]2O[C@@H](n3c(NCc4ccc5ncccc5c4)nc4c(N)ncnc43)[C@H](O)[C@@H]2O)cc1	–	0.05	> 80	> 400	–	0.9
Nc1ncnc2c1nc(NCc1ccc3ncccc3c1)n2[C@@H]1O[C@H](COCc2ccc(C(F)(F)F)cc2)[C@@H](O)[C@H]1O	–	0.06	27	> 400	–	0.6
Nc1ncnc2c1ncn2[C@@H]1O[C@H](COP(=O)(O)OP(=O)(O)O)[C@@H](O)[C@H]1O [ADENOSINE DIPHOSPHATE]	–	0.5	–	> 400	–	0.5
CNc1nc2c(N)ncnc2n1[C@@H]1O[C@H](CO)[C@@H](O)[C@H]1O	–	–	13	> 400	–	17
COC[C@H]1O[C@@H](n2c(NCc3ccc(Cl)c(Cl)c3)nc3c(N)ncnc32)[C@H](O)[C@@H]1O	–	–	> 80	> 400	–	3.2
Nc1ncnc2c1ncn2[C@@H]1O[C@H](COP(=O)(O)OP(=O)(O)OP(=O)(O)O)[C@@H](O)[C@H]1O [ADENOSINE TRIPHOSPHATE]	–	–	–	> 400	–	0.5
Nc1ncnc2c1nc(NCc1ccc3c(c1)OCO3)n2[C@@H]1O[C@H](CO)[C@@H](O)[C@H]1O	–	–	> 80	> 400	–	4.9
Nc1ncnc2c1nc(NCc1ccc(Cl)c(Cl)c1)n2[C@@H]1O[C@H](COCc2cc(F)c(F)c(F)c2)[C@@H](O)[C@H]1O	–	4.2	13	> 400	–	1.7
Nc1ncnc2c1ncn2[C@@H]1O[C@H](CO)[C@@H](O)[C@H]1O [ADENOSINE]	–	–	–	> 400	–	560
Nc1ncnc2c1nc(NCc1ccc(Cl)c(Cl)c1)n2[C@@H]1O[C@H](COCc2ccccc2)[C@@H](O)[C@H]1O	–	–	> 80	> 400	–	2.4
Nc1ncnc2c1nc(NCc1ccc(Cl)c(Cl)c1)n2[C@@H]1O[C@H](CO)[C@@H](O)[C@H]1O	–	–	26	> 400	–	9.1
Nc1ncnc2c1nc(NCc1ccc3ncccc3c1)n2[C@@H]1O[C@H](CO)[C@@H](O)[C@H]1O	–	–	> 80	> 400	–	2.9
Nc1ncnc2c1nc(NCc1ccccc1)n2[C@@H]1O[C@H](CO)[C@@H](O)[C@H]1O	–	–	> 80	> 400	–	10
Nc1ncnc2c1nc(NCc1ccc3ncccc3c1)n2[C@@H]1O[C@H](COCc2cc(F)c(F)c(F)c2)[C@@H](O)[C@H]1O	–	0.12	18	> 400	–	< 0.4
N#Cc1ccc(COC[C@H]2O[C@@H](n3c(NCc4ccccc4)nc4c(N)ncnc43)[C@H](O)[C@@H]2O)cc1	–	0.2	> 80	> 400	–	1.3
N#Cc1ccc(COC[C@H]2O[C@@H](n3c(NCc4ccc(Cl)c(Cl)c4)nc4c(N)ncnc43)[C@H](O)[C@@H]2O)cc1	Active	0.3	5	> 400	Active	0.5
